# Compound activity from PubChem BioAssay.
# CFTR F508del cor = F508del CFTR correction, initial screen, CFBE line, single point | AID 720511, 2013 | 350,000 tested, 0.36% active | activity (quench increase), % at 7.58 µM | CFBE cells, YFP halide quenching; stimulated with forskolin plus potentiator P3; % fluorescence drop versus neutral controls;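 active = mean added fluorescence quench of at least 8% versus neutral control, with both replicates also reaching 8%; inconclusive = only one of the mean or replicate conditions met; inactive = mean below 8% and not both replicates reaching 8%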;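 note: cells transiently co-express mutant CFTR-F508del with the halide-sensitive YFP; corrector assay measuring rescue of mutant channel to the surface after 24 h compound exposure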
# DENV2 CPE rescue = inhibitors of DENV2 cytopathic effect, primary screen, cell-based, plate reader, single concentration. 350,000 tested, 1.7% active. AID 651640, 2012. CPE inhibition, % at 9.99 µM. DENV2-infected cells, cytopathic effect rescue; in the data active = CPE inhibition above about 20%, passing the limit was not always enough; inconclusive = no clear call, values can overlap the other calls; tested in BHK-21 cells;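 note: 0% = median of neutral control wells and 100% = median of positive control wells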
# GSIS activator = GLuc luminescence reporter in INS-1E cells, primary screen for activators of glucose-dependent secretion of insulin | INS-1E GLuc reporter insulin secretion, 2-3 h | activation, % at 16.6 µM | 370,000 tested, 0.61% active | AID 743287, 2014;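 active = lowest replicate activation of at least 40%, so every replicate reaches that level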;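 note: 0% = median of neutral control wells and 100% = median of IBMX positive control wells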
# E-sel inducer = E-selectin induction in HUVECs, primary screen, imaging, HUVEC, immunofluorescence imaging, single point | P16581 | normalized: neutral wells 0, TNF-alpha wells 100 | activation, % at 7.58 µM | 260,000 tested, 0.37% active | AID 686992, 2013;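 active = mean E-selectin-positive cell signal at least 10% of the positive control, reached in at least 60% of replicates, without over 20% cell loss; inconclusive = no rule given, readout overlaps actives, possibly toxicity-flagged; inactive = the rest, including those meeting only one limit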
# Target sequence (P16581 whole entry, looked up): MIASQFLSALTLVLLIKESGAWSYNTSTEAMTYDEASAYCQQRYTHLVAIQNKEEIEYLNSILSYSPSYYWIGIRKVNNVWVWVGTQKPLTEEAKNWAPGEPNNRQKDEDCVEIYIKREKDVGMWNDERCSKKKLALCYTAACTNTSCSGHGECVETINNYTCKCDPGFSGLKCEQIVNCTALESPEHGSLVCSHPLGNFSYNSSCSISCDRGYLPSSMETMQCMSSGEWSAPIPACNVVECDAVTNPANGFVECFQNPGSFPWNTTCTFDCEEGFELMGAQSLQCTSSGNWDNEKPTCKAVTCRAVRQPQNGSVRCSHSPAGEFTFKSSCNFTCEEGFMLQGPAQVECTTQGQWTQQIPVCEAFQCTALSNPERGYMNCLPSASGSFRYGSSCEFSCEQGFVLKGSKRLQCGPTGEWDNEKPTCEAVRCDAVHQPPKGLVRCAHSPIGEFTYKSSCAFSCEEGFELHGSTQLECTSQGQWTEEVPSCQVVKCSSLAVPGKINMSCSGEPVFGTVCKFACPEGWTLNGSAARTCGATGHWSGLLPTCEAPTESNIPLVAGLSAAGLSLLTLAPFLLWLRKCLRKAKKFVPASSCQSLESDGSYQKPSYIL
#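 Read-out basis: % PE-positive cells; Test system: HUVEC primary endothelial cells; Technique: immunofluorescence imaging; Dosing: single-point compound dose.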
# ERAP1 inh = human ERAP1 aminopeptidase inhibitors, primary screen, biochemical, single point, plate reader; recombinant ERAP1, Leu-AMC fluorescence, 60 min; inhibition, % at 10.7 µM; 340,000 tested, 0.15% active; AID 652197, 2013;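 active = mean replicate inhibition of at least 30%, or all replicates individually reaching that 30% level; inactive = mean below 30% and not every replicate reaching it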;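 note: 0% = neutral control wells and 100% = L-leucinethiol positive control wells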
# miR-122 sensor = miR-122 Renilla sensor signal increase in Huh7, primary screen, miR-122 inhibitor project, cell-based, single point, plate reader. activation (reporter increase), % at 12.5 µM. AID 602342, 2012. Huh7 miR-122 Renilla luciferase sensor, 48 h; neutral wells = 0, positive control = 100. 340,000 tested, 0.3% active;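 active = mean replicate activation score at least 90 and every replicate individually at or above 90; inconclusive = only one of the two criteria met; inactive = neither criterion met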;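 note: higher luciferase means less miR-122 activity so hits act as miR-122 inhibitors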
# * hit, by the source's call; ? = inconclusive; / = no result shown; ! = not confirmed by another sample; [ ] = dose if it differs, or a comment. Sampled rows, rich in hits. Any-hit rate of the full collection: about 2.6%.
SMILES,CFTR F508del cor,DENV2 CPE rescue,GSIS activator,E-sel inducer,ERAP1 inh,miR-122 sensor
COc1ccc(CCN2CC(O)=C(c3nc(C)cs3)C2=N)cc1OC,/,/,/,/,/,130*
CCOC(=O)C1=C2c3cc(OC)c(OC)cc3CC(C)(C)N2C(=O)C1=O,/,-1,45*,-2,2,-2
CCCn1nc(NC(=O)c2ccco2)c2cc3cc(C)ccc3nc21,-3,-4,13,1,/,-3
CCCC(=O)OCCNc1cc(Sc2nccn2C)c2nonc2c1[N+](=O)[O-],/,/,162*,/,/,-62
CS(=O)(=O)N1C[C@H](O)COC[C@H]2O[C@@H](CC(=O)NCc3ccc(-c4ccccc4)cc3)CC[C@@H]21,0,79*,6,0,2,10[16.7 µM]
CC(=NNC(=S)N(Cc1ccccn1)Cc1ccccn1)c1cnccn1,8.2*,2,37,2,2,/
C[C@@H]1CN([C@H](C)CO)S(=O)(=O)c2ccc(C3=CCCC3)cc2O[C@H]1CN(C)S(C)(=O)=O,-2,/,14,0,/,2[16.7 µM]
COc1ccc2c3c(n(C)c2c1)[C@@H](CO)N(C(=O)Nc1ccc(F)cc1)CC31CN(C(=O)c2ccccc2F)C1,2,0,-21,1,0,/
C[C@@H]1CN([C@H](C)CO)C(=O)Cc2cc(NC(=O)NC3CCCCC3)ccc2O[C@H]1CN(C)CC1CCCCC1,2,25*,-16,0,0,4[16.7 µM]
COc1ccc(S(=O)(=O)N(C)C[C@H]2Oc3ccc(NC(=O)Nc4ccc5c(c4)OCO5)cc3CC(=O)N([C@@H](C)CO)C[C@H]2C)cc1,-4,0,-20,79*,4,-14[16.7 µM]
COc1ccccc1NC(=O)N[C@@H]1CC[C@H](CCNS(=O)(=O)c2ccc(F)cc2)O[C@@H]1CO,0,12,-12,0,0,/
C[C@@H]1CN(C)C(=O)Cc2cc(N(C)C)ccc2O[C@@H]1CN(C)S(C)(=O)=O,/,/,-3,/,/,/
CC1(C)C(=O)N(c2ccccc2)C(=O)c2ccccc21,-2,-2,-3,52*,/,/
Cc1ccc(S(=O)(=O)N(C)C[C@H]2Oc3ncc(-c4ccncc4)cc3C(=O)N([C@H](C)CO)C[C@H]2C)cc1,3,?,-3,0,1,0[16.7 µM]
Cc1ccccc1Cc1c(C)nc2c(C(=O)NCc3ccco3)cnn2c1C,-1,1,46*,/,6,-4
CCn1c(CCNC(=O)c2ccc(OC)cc2)nnc1SCC(=O)Nc1ccccc1F,8,3,7,/,-4,120*
O=C1c2c(O)ccc(O)c2C(=O)c2c(NCCNCCO)ccc(NCCNCCO)c21,8,2,0,3,39*!,3
CO[C@@H]1CN(C)C(=O)c2cc(NC(=O)C3CC3)ccc2OC[C@H](C)N(CC2CCCC2)C[C@@H]1C,-1,7,8,0,0,3[16.7 µM]
CCO[C@H]1OC(C(=O)N2CCOCC2)=C[C@@H](c2cn(C(C)=O)c3ccccc23)[C@@H]1CCCO,1,27*!,3,1,0,5
C[C@H](NC(=O)c1nc[nH]c1C(=O)N(C)Cc1ccccc1)c1ccccc1,-1,2,-16,0,-1,4
CC(C)c1ccc(NC(=O)Nc2nc(C(N)CCc3ccccc3)cs2)cc1 (stereo unspecified),1,37*,27,1,10,-26
CC(C)NC(=O)N1[C@@H]2c3cccc(=O)n3C[C@@H]2[C@@H](CO)[C@@H]1C(=O)N1CCC(Cc2ccccc2)CC1,/,8,11,0,2,/
O=C(NCc1ccccc1)C1=C[C@@H](c2ccc3c(c2)OCO3)C[C@@H](OCc2ccc(CO)cc2)O1,2,22*!,4,0,-3,7
C[C@H]1CN(C)C(=O)c2ccccc2O[C@@H]1CN(C)S(C)(=O)=O,/,/,5,/,/,/
CN1C(=O)c2cc(NC(=O)C3CC3)ccc2OC[C@@H]2O[C@@H](CC(=O)NCCc3ccncc3)CC[C@H]21,-2,-8,-3,0,-2,0[16.7 µM]
SMILES,CFTR F508del cor,DENV2 CPE rescue,GSIS activator,E-sel inducer,ERAP1 inh,miR-122 sensor
O=C([C@H]1[C@H](CO)[C@H]2Cn3c(cccc3=O)[C@H]2N1Cc1ccccn1)N1CCC(Cc2ccccc2)CC1,0,-6,7,0,1,/
C[C@@H]1CN([C@@H](C)CO)C(=O)Cc2cc(NC(=O)Nc3ccccc3)ccc2O[C@H]1CN(C)S(=O)(=O)c1cccs1,0,25*,-1,0,-1,-6[16.7 µM]
COc1ccc2c3c([nH]c2c1)[C@@H](CO)N(Cc1ccccc1)CC31CN(C(=O)c2cccnc2)C1,-1,-8,-10,-1,-3,/
NC(=O)CSc1nnc(SCc2ccc(F)cc2)s1,-1,-10,6,27*,-2,3
Nc1ccc(S(=O)(=O)Nc2nccc(/C=C/c3cccc([N+](=O)[O-])c3)n2)cc1,-2,-1,70*,0,1,-16
CC(O)CNc1nc(N)[nH]c(=O)c1N=Nc1ccccc1 (stereo unspecified),11*,-2,-7,1,0,7
CC1(c2ccc3ccccc3c2)NC(=O)N(CC(=O)O)C1=O (stereo unspecified),-1,-2,24,0,16,-2
CNC(=O)C[C@@H]1CC[C@@H]2[C@@H](COc3ccc(NC(=O)Nc4c(C)noc4C)cc3C(=O)N2C)O1,-3,1,-5,0,/,-4[16.7 µM]
O=C(Nc1cccc(C(=O)O)c1)/C(=C\c1ccco1)NC(=O)c1ccccc1,-2,50*,10,0,-9,/
O=C(NCCN1CCOCC1)c1ccccc1-c1ccccc1,/,/,/,/,/,1
COc1cc(C)c(S(=O)(=O)NOCc2ccc([N+](=O)[O-])cc2)c(C)c1C,2,-3,2,/,-1,323*
COc1ccc2noc3c2c1C(=O)c1ccccc1-3,37*,0,4,5,/,-9
NCCCCCNC(=O)[C@@H]1C[C@@H]2C(=O)N[C@@H](Cc3ccccc3)C(=O)N2[C@@H]1c1ccc(O)cc1,0,5,/,/,3,/
C[C@@H]1CN([C@H](C)CO)C(=O)c2cccc(NC(=O)NC3CCCCC3)c2O[C@H]1CN(C)C,1,1,16,-4,1,-1[16.7 µM]
C[C@@H]1CN([C@H](C)CO)C(=O)c2cc(C#CCC3CCCC3)cnc2O[C@H]1CN(C)S(=O)(=O)c1cccs1,-3,5,-4,1,/,/
CSc1ccc(S(=O)(=O)Nc2ccc(F)cc2)cc1,/,/,/,/,/,120*
